According to ChEMBL document CHEMBL3243994, “Synthesis of medroxyprogesterone bromoacetate for affinity labeling” (J Med Chem, 1977):
The source made the active and inactive calls. The rule behind the calls is not given here.

What was measured:
[1] = system: Rattus norvegicus; assay: Termination of pregnancy in intact rat assessed as fetal resorption administered into uterine lumen on day 7 measured on day 14; assay type: functional, organism-based
[2] = system: Rattus norvegicus; assay: Progestational activity in 9-day old pregnant bilateral ovariectomized Sprague-Dawley albino rat assessed as viable fetus at 0.055 to 0.11 mg, sc for 3 days beginning 3 hrs prior to overiectomy measured on day 12 in presence of 17beta-estradiol; assay type: functional, organism-based
Outline: (§1)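 Albino rats (Holtzman), 9 days pregnant and weighing 275–305 g, were used in groups of five. They received subcutaneous steroid in 0.2 mL sesame oil together with 17β-estradiol, 3 h before bilateral ovariectomy. Injections were repeated every 12 h for 3 days. On day 12 the animals were killed, opened by a ventral longitudinal incision, and the intact uteri removed to examine the fetuses.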

[3] = target: 3-alpha-(or 20-beta)-hydroxysteroid dehydrogenase (Streptomyces exfoliatus) (UniProt P19992); assay: Inhibition of 20beta-hydroxy steroid dehydrogenase in Streptomyces hydrogenans assessed as half life of enzyme inactivation at 50 uM
Outline: (§2)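 20β-Hydroxy steroid dehydrogenase from Streptomyces hydrogenans (4.2×10^-7 M) in 0.05 M phosphate buffer, pH 7.0, with 15% glycerol, was incubated with the bromoacetate steroid at 5×10^-5 M at 25 °C. Remaining activity was followed over time as NADH-dependent cortisone reduction to assess time-dependent, irreversible inactivation. The inactivation half-life was taken from the rate of activity loss.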

[4] = system: Rattus norvegicus; assay: Progestational activity in 9-day old pregnant bilateral ovariectomized Sprague-Dawley albino rat assessed as unresorbed fetus at 0.074 mg, sc for 2 days beginning 3 hrs prior to overiectomy measured on day 12 in presence of 17beta-estradiol; assay type: functional, organism-based
Outline: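 Pregnant albino rats (Holtzman, day 9, 275–305 g) were used in a group of five. They received a subcutaneous steroid/17β-estradiol mixture in 0.2 mL sesame oil 3 h before bilateral ovariectomy and a second injection 12 h later, with nothing given afterwards. On day 12 the rats were sacrificed and autopsied, and the intact uteri removed to score the fetuses.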

[5] = system: Rattus norvegicus; assay: Progestational activity in 9-day old pregnant bilateral ovariectomized Sprague-Dawley albino rat assessed as viable fetus at 0.074 to 0.15 mg, sc for 3 days beginning 3 hrs prior to overiectomy measured on day 12 in presence of 17beta-estradiol; assay type: functional, organism-based; outline: as §1
[6] = target: 3-alpha-(or 20-beta)-hydroxysteroid dehydrogenase (Streptomyces exfoliatus) (UniProt P19992); assay: Irreversible inhibition of 20beta-hydroxy steroid dehydrogenase in Streptomyces hydrogenans assessed as inhibition of […] at 50 uM; outline: as §2
[7] = target: 3-alpha-(or 20-beta)-hydroxysteroid dehydrogenase (Streptomyces exfoliatus) (UniProt P19992); assay: Time-dependent inhibition of 20beta-hydroxy steroid dehydrogenase in Streptomyces hydrogenans assessed as inhibition of […] at 50 uM; outline: as §2
[8] = system: Rattus norvegicus; assay: Progestational activity in 9-day old pregnant bilateral ovariectomized Sprague-Dawley albino rat assessed as viable fetus at 1 mg, sc for 3 days beginning 3 hrs prior to overiectomy measured on day 12 in presence of 17beta-estradiol; assay type: functional, organism-based
Outline: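 Groups of five 9-day-pregnant albino rats (275–305 g) received sc injections in 0.2 mL sesame oil together with 17β-estradiol (0.1×10^-3 mg), starting 3 h before bilateral ovariectomy. Injections were repeated every 12 h for 3 days. On day 12 the animals were sacrificed and opened by longitudinal ventral incision, and the intact uteri were removed to examine the fetuses.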

Chain of 3-alpha-(or 20-beta)-hydroxysteroid dehydrogenase (Streptomyces exfoliatus) (P19992 whole entry): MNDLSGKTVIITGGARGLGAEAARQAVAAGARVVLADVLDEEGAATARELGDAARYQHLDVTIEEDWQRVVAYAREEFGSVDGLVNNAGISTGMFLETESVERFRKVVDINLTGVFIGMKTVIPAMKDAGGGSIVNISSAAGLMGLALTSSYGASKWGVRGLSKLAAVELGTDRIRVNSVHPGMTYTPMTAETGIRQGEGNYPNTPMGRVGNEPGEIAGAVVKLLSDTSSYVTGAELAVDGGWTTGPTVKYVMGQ

CC(=O)[C@H]1CC[C@H]2[C@@H]3CCC4=CC(=O)CC[C@]4(C)[C@H]3[C@H](OC(=O)CBr)C[C@]12C
Activity [1]: Active

C[C@]12CC[C@H]3[C@@H](CCC4=CC(=O)CC[C@@H]43)[C@@H]1CC[C@@H]2OC(=O)CBr
Activity [1]: Active

CC(=O)O[C@]1(C(C)=O)CC[C@H]2[C@@H]3C[C@H](C)C4=CC(=O)CC[C@]4(C)[C@H]3CC[C@@]21C
Activity [2]: Active

CC(=O)[C@H]1[C@H](OC(=O)CBr)C[C@H]2[C@@H]3CCC4=CC(=O)CC[C@]4(C)[C@H]3CC[C@@]21C
Activity [1]: Active | T1/2 [3]: 4 h

CC(=O)[C@@]1(OC(=O)CBr)CC[C@H]2[C@@H]3C[C@H](C)C4=CC(=O)CC[C@]4(C)[C@H]3CC[C@@]21C
Activity [4]: Active | Activity [5]: Active | inhibition [6]: Active | inhibition [7]: Active | Activity [1]: inactive | T1/2 [3]: 15 h

CC(=O)[C@H]1CC[C@H]2[C@@H]3CCC4=CC(=O)CC[C@]4(C)[C@H]3CC[C@]12C
Activity [8]: Active
